Measured values from different studies.
Protocols differ between the studies behind these lines.
Effect on: cell growth or viability

CCCCC(=O)Nc1ccc(-c2ccc3ncn(CCC)c(=O)c3c2)c(F)n1 — IC50 (HCC827; CCK-8; 72 h): 0.82 µM
O=C1CS/C(=N\c2cc(C(F)(F)F)ccc2-c2nnc(N3C(=O)CS/C3=N\c3ccc(Cl)cc3)s2)N1c1ccc(Cl)cc1 — IC50 (WI-38; MTT): 49.2 µM
CCCCC(=O)Nc1ccc(-c2ccc3ncn(CCC)c(=O)c3c2)cn1 — IC50 (HCC827; CCK-8; 72 h): 0.037 µM
Cc1cccc([N+](=O)[O-])c1N=C1SCC(=O)N1c1nnc(-c2ccc(C(F)(F)F)cc2N=C2SCC(=O)N2c2c(C)cccc2[N+](=O)[O-])s1 — IC50 (WI-38; MTT): 67.5 µM
CN1CCC(NC2CCc3[nH]c4c(C(N)=O)ccc(-c5ccccc5Cl)c4c3C2)CC1 (centres unmarked) — IC50 (HuCCT-1; 96 h): 0.00122 µM
Cc1nc(Nc2ncc(C(=O)Nc3c(C)cccc3Cl)s2)cc(N2CC[C@H](O)C2)n1 — IC50 (KARPAS-299; ATP luminescence; 72 h): > 10 µM
NCc1ccc(-c2nn(Cc3ccccc3)c3ccccc23)o1 — IC50 (HuCCT-1; ATP luminescence): > 46 µM
CCCCC(=O)Nc1ccc(-c2ccc3ncn(CCCC)c(=O)c3c2)cn1 — IC50 (HCC827; CCK-8; 72 h): 0.13 µM
COc1cccc2c1C(=O)c1c(O)c3c(c(O)c1C2=O)C[C@@](O)(C(=O)CO)C[C@@H]3O[C@H]1C[C@H](N)[C@H](O)[C@H](C)O1 — IC50 (ASPC1; SRB): 5.91 µM
OCc1ccc(-c2nn(Cc3ccncc3)c3ccccc23)o1 — IC50 (HuCCT-1; ATP luminescence): > 46 µM
CCCCC(=O)Nc1ccc(-c2ccc3ncn(CCC)c(=O)c3c2)c(C)n1 — IC50 (HCC827; CCK-8; 72 h): 1.68 µM
CC(C)C(=O)Nc1ccc([N+](=O)[O-])c(C(F)(F)F)c1 — IC50 (HaCaT; MTS; 48 h): > 100 µM
CCCCn1cnc2ccc(-c3ccc(NC(=O)Nc4ccccc4)nc3)cc2c1=O — IC50 (HCC827; CCK-8; 72 h): 0.98 µM
OCc1ccc(-c2nn(Cc3cccnc3)c3ccccc23)o1 — IC50 (HuCCT-1; ATP luminescence): > 46 µM
O=C1CS/C(=N\c2cc(C(F)(F)F)ccc2-c2nnc(N3C(=O)CS/C3=N\c3ccc(F)c(O)c3)s2)N1c1ccc(F)c(O)c1 — IC50 (WI-38; MTT): 20.3 µM
O=C(Nc1ccc(-c2ccc3ncn(Cc4ccc5c(c4)OCO5)c(=O)c3c2)cn1)c1ccccc1 — IC50 (HCC827; CCK-8; 72 h): 8.81 µM
NCc1ccc(-c2nn(Cc3ccccn3)c3cccnc23)o1 — IC50 (HuCCT-1; ATP luminescence): > 46 µM
CC(C)=CCc1ncc(/C=C2\NC(=O)[C@H](C(C)C)NC2=O)[nH]1 — IC50 (ASPC1; SRB): > 15 µM
COc1cccc2c1C(=O)c1c(O)c3c(c(O)c1C2=O)C[C@@](O)(C(=O)CO)C[C@@H]3O[C@H]1C[C@H](N)[C@H](O)[C@H](C)O1 — IC50 (HPAF-II; ATP luminescence; 72 h): 0.7 µM
O=C1CS/C(=N\c2cc(C(F)(F)F)ccc2-c2nnc(N3C(=O)CS/C3=N\c3ccc(-c4ccccc4)cc3)s2)N1c1ccc(-c2ccccc2)cc1 — IC50 (WI-38; MTT): 94.7 µM
OCc1ccc(-c2nn(Cc3ccncc3)c3cccnc23)o1 — IC50 (HuCCT-1; ATP luminescence): > 46 µM
CC1(P2(=O)CCCCC2)CCCCC1 — IC50 (HaCaT; MTT; 72 h): > 100 µM
O=C1CSC(=Nc2cc(C(F)(F)F)ccc2-c2nnc(N3C(=O)CSC3=Nc3ccc([N+](=O)[O-])cc3)s2)N1c1ccc([N+](=O)[O-])cc1 — IC50 (WI-38; MTT): 77.3 µM
COc1ncccc1Cn1nc(-c2ccc(CO)o2)c2ccccc21 — IC50 (HuCCT-1; ATP luminescence): > 46 µM
O=P1(C2CCCCC2)CCCCC1 — IC50 (HaCaT; MTT; 72 h): > 100 µM
OCc1ccc(-c2nn(Cc3ccccc3)c3ccccc23)o1 — IC50 (HuCCT-1; ATP luminescence): > 46 µM
COc1ccc(N=Nc2c(N)nn3c(-c4ccc(C)cc4)cc(-c4ccc(OCc5ccccc5)cc4)nc23)cc1 — IC50 (WI-38; MTT; 48 h): 47 µM
Cc1ccc(S(=O)(=O)[O-])cc1.Nc1c([I+]c2ccccc2)c(=O)oc2ccccc12 — IC50 (HaCaT; MTT; 48 h): 35 µg/mL
OCc1ccc(-c2nn(Cc3cccnc3)c3cccnc23)o1 — IC50 (HuCCT-1; ATP luminescence): > 46 µM
COc1cccc2c1C(=O)c1c(O)c3c(c(O)c1C2=O)C[C@@](O)(C(=O)CO)C[C@@H]3O[C@H]1C[C@H](N)[C@H](O)[C@H](C)O1 — IC50 (WI-38; MTT): 52.6 µM
Cc1ccc(C(=O)Nc2ccc(-c3ccc4ncn(Cc5ccccc5)c(=O)c4c3)cn2)cc1 — IC50 (HCC827; CCK-8; 72 h): > 10 µM
COc1ccc(N=C2SCC(=O)N2c2nnc(-c3ccc(C(F)(F)F)cc3N=C3SCC(=O)N3c3ccc(OC)cc3)s2)cc1 — IC50 (WI-38; MTT): 69.5 µM
O=c1[nH]cc(F)c(=O)[nH]1 — IC50 (WI-38; MTT; 72 h): 42.2 µM
O=C1CS/C(=N\c2cc(C(F)(F)F)ccc2-c2nnc(N3C(=O)CS/C3=N\c3cc(O)cc(Br)c3)s2)N1c1cc(O)cc(Br)c1 — IC50 (WI-38; MTT): 71.1 µM
O=C(Nc1ccc(-c2ccc3ncn(Cc4ccccc4)c(=O)c3c2)cn1)C1CCCC1 — IC50 (HCC827; CCK-8; 72 h): > 10 µM
